Data from ChEMBL document CHEMBL3044558, “Structure-activity relationship development of dihaloaryl triazole compounds as insecticides and acaricides. 1. Phenyl thiophen-2-yl triazoles” (2007).
Values after ≈ are worked out from the molar mass of the structure shown. Active and inactive are the calls of the source. The calls are words filed in the database; no cut-off is given here.

How the values were obtained:
Heliothis virescens [1] = assay: Insecticidal activity against Heliothis virescens (tobacco budworm) second-instar larvae infested on 400 ppm compound pre-treated cotton cotyledon disk assessed as insect mortality measured 5 days post compound treatment under green house conditions; format: functional
Aphis gossypii [2] = assay: Insecticidal activity against Aphis gossypii (cotton aphid) infested one week old Crookneck squash plants assessed as insect mortality at 50 ppm measured after 3 days post compound application under green house conditions; format: functional; settings: 72 h
Tetranychus urticae [3] = assay: Insecticidal activity against female Tetranychus urticae (two-spotted spider mite) infested cotton leaf disks followed by 2.5 ppm compound spraying after oviposit assessed as insect mortality measured after 6 days post compound application under green house conditions; format: functional; settings: foliar, 144 h
Heliothis virescens [4] = assay: Insecticidal activity against Heliothis virescens (tobacco budworm) second-instar larvae infested on compound pre-treated cotton cotyledon disk assessed as insect mortality measured 5 days post compound treatment under green house conditions; format: functional; settings: Heliothis virescens
Procedure, shortened: (§1)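 Leaf disks treated, air-dried and placed singly in cups. Cotton cotyledon disks each get one second-instar tobacco budworm larva; cabbage leaf disks each get one second-instar cabbage looper larva. Cups are capped and held in a growth chamber at 25 °C, 50-55% RH, 14 h light/10 h dark for 5 days.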

Spodoptera exigua [5] = assay: Insecticidal activity against Spodoptera exigua second-instar larvae feeded on compound treated lepidopteran diet assessed as insect mortality measured 5 days post compound treatment under green house conditions; format: functional; settings: for LC50: Spodoptera exigua, 120 h
Aphis gossypii [6] = assay: Insecticidal activity against Aphis gossypii (cotton aphid) infested one week old Crookneck squash plants assessed as insect mortality measured after 3 days post compound application under green house conditions; format: functional; settings: for LC50: Aphis gossypii, 72 h
Myzus persicae = assay: Insecticidal activity against Myzus persicae (green peach aphid) assessed as insect mortality at 50 ppm; format: functional
Spodoptera exigua [7] = assay: Insecticidal activity against Spodoptera exigua second-instar larvae feeded on 400 ppm compound treated lepidopteran diet assessed as insect mortality measured 5 days post compound treatment under green house conditions; format: functional; settings: at 400 ppm
Trichoplusia ni [8] = assay: Insecticidal activity against Trichoplusia ni (cabbage looper) second-instar larvae infested on 400 ppm compound pre-treated cabbage leaf disk assessed as insect mortality measured 5 days post compound treatment under green house conditions; format: functional; settings: at 400 ppm
Bemisia tabaci [9] = tested on: Bemisia tabaci
Trichoplusia ni [10] = assay: Insecticidal activity against Trichoplusia ni (cabbage looper) second-instar larvae infested on compound pre-treated cabbage leaf disk assessed as insect mortality measured 5 days post compound treatment under green house conditions; format: functional; settings: for LC50: Trichoplusia ni, foliar; procedure, shortened: as §1
Heliothis virescens [11] = tested on: Heliothis virescens
Spodoptera exigua [12] = tested on: Spodoptera exigua
Tetranychus urticae [13] = tested on: Tetranychus urticae
Aphis gossypii [14] = tested on: Aphis gossypii
Trichoplusia ni [15] = tested on: Trichoplusia ni
Bemisia tabaci [16] = assay: Insecticidal activity against Bemisia tabaci (sweet potato whitefly) second-instar larvae infested five weeks old cotton plants followed by compound 250 ppm compound spraying after insect oviposit assessed as insect mortality measured 13 days post compound treatment under green house conditions; format: functional
Aphis gossypii [17] = assay: Insecticidal activity against Aphis gossypii (cotton aphid) infested one week old Crookneck squash plants assessed as insect mortality at 5 ppm measured after 3 days post compound application under green house conditions; format: functional; settings: 72 h

Row | Compound | mortality (Heliothis virescens [1]) | mortality at 2.5 ppm (Tetranychus urticae [3]) | mortality (Spodoptera exigua [7]) | mortality (Trichoplusia ni [8]) | mortality (Bemisia tabaci [9]) | mortality (Heliothis virescens [11]) | mortality (Spodoptera exigua [12]) | mortality (Tetranychus urticae [13]) | mortality (Aphis gossypii [14]) | mortality (Trichoplusia ni [15]) | mortality (Bemisia tabaci [16]) | also measured
1 | Cc1cc(-c2ccc(Cl)c(F)c2)sc1-c1nc(-c2c(F)cccc2Cl)nn1C | 90% | 90% | 90% | 90% | inactive | – | – | – | – | – | – | mortality at 50 ppm (Aphis gossypii [2]): 80%; LC50 (Heliothis virescens [4]): 19.4 µg/mL (≈ 44.5 µM); LC90 (Spodoptera exigua [5]): 323 ppm; LC50 (Spodoptera exigua [5]): 65 µg/mL (≈ 149 µM); LC90 (Aphis gossypii [6]): 933 ppm; LC50 (Aphis gossypii [6]): 0.923 µg/mL (≈ 2.12 µM); LC50 (Myzus persicae): 89 µg/mL (≈ 204 µM); LC90 (Trichoplusia ni [10]): 40.3 ppm; LC50 (Trichoplusia ni [10]): 30.2 µg/mL (≈ 69.2 µM)
2 | Cn1nc(-c2c(F)cccc2F)nc1-c1ccc(-c2ccc(C(C)(F)F)cc2Cl)s1 | – | – | – | – | inactive | inactive | inactive | inactive | inactive | inactive | – | –
3 | Cn1nc(-c2c(F)cccc2Cl)nc1-c1cc(Br)c(-c2cccc(C(F)(F)F)c2)s1 | – | – | <50% | – | inactive | inactive | – | inactive | inactive | inactive | – | –
4 | Cc1cc(C2CCC(O)CC2)sc1-c1nc(-c2c(F)cccc2Cl)nn1C (stereo unspecified) | <50% | – | – | – | – | – | inactive | inactive | inactive | inactive | 50% | –
5 | Cn1nc(-c2c(F)cccc2Cl)nc1-c1ccc(-c2cccc(C(F)(F)F)c2)s1 | – | – | – | – | inactive | inactive | inactive | inactive | inactive | inactive | – | –
6 | Cn1nc(-c2c(F)cccc2Cl)nc1-c1cc(Br)c(-c2ccc(OC(F)(F)F)cc2)s1 | 90% | 90% | – | 90% | – | – | inactive | – | inactive | – | <50% | –
7 | Cc1cc(C2=CCC(O)CC2)sc1-c1nc(-c2c(F)cccc2Cl)nn1C (stereo unspecified) | <50% | – | – | – | – | – | inactive | inactive | – | inactive | <50% | mortality at 50 ppm (Aphis gossypii [2]): < 50%
8 | Cc1sc(-c2nc(-c3c(F)cccc3Cl)nn2C)c(C)c1-c1ccc(O)cc1 | <50% | – | – | – | – | – | inactive | inactive | inactive | inactive | <50% | –
9 | Cn1nc(-c2c(F)cccc2Cl)nc1-c1ccc(-c2ccc(C(F)(F)F)cc2)s1 | – | 80% | – | – | inactive | inactive | inactive | – | inactive | inactive | – | –
10 | Cn1nc(-c2c(F)cccc2Cl)nc1-c1cc(Br)c(-c2ccc(C(F)(F)F)cc2)s1 | – | – | – | – | inactive | inactive | inactive | inactive | inactive | inactive | – | –
11 | Cn1nc(-c2c(F)cccc2Cl)nc1-c1sc(-c2ccc(O)cc2)cc1Cl | 60% | – | – | – | inactive | – | inactive | inactive | – | inactive | – | mortality at 50 ppm (Aphis gossypii [2]): < 50%
12 | Cc1ccc(-c2ccc(-c3nc(-c4c(F)cccc4Cl)nn3C)s2)cc1 | – | – | – | – | – | inactive | inactive | inactive | inactive | inactive | <50% | –
13 | Cc1ccc(-c2cc(Cl)c(-c3nc(-c4c(F)cccc4F)nn3C)s2)cc1 | 80% | 90% | – | – | inactive | – | inactive | – | inactive | inactive | – | –
14 | Cn1nc(-c2c(F)cccc2F)nc1-c1sc(-c2ccc(C(F)(F)F)cc2)cc1Cl | 90% | 90% | – | <50% | inactive | – | inactive | – | inactive | – | – | –
15 | Cn1nc(-c2c(F)cccc2Cl)nc1-c1sc(-c2ccc(OC(F)(F)C(F)Br)cc2)cc1Cl (stereo unspecified) | 90% | 90% | 50% | 70% | inactive | – | – | – | – | – | – | mortality at 50 ppm (Aphis gossypii [2]): 90%; LC50 (Heliothis virescens [4]): 53.7 µg/mL (≈ 92.4 µM); LC50 (Spodoptera exigua [5]): < 1.6 µg/mL; LC50 (Myzus persicae): 70 µg/mL (≈ 120 µM); mortality at 5 ppm (Aphis gossypii [17]): 54%; LC50 (Trichoplusia ni [10]): < 1.6 µg/mL
16 | Cn1nc(-c2c(F)cccc2F)nc1-c1ccc(-c2ccc(OC(F)(F)F)cc2)s1 | 90% | – | – | 90% | inactive | – | inactive | inactive | inactive | – | – | –
17 | Cc1cc(-c2ccc(OC(F)(F)C(F)Br)cc2)sc1-c1nc(-c2c(F)cccc2Cl)nn1C (stereo unspecified) | 90% | 90% | 70% | <50% | inactive | – | – | – | – | – | – | mortality at 50 ppm (Aphis gossypii [2]): 90%; LC50 (Heliothis virescens [4]): 3.93 µg/mL (≈ 7.01 µM); LC50 (Spodoptera exigua [5]): 2.17 µg/mL (≈ 3.87 µM); LC50 (Myzus persicae): 62 µg/mL (≈ 111 µM); mortality at 5 ppm (Aphis gossypii [17]): 89%; LC50 (Trichoplusia ni [10]): < 1.6 µg/mL
18 | Cc1cc(-c2ccc3c(c2)OC(F)(F)O3)sc1-c1nc(-c2c(F)cccc2Cl)nn1C | – | – | 80% | – | – | inactive | – | inactive | inactive | inactive | <50% | –
19 | O=[N+]([O-])/N=C1\NCCN1Cc1ccc(Cl)nc1 [IMIDACLOPRID] | – | – | – | – | – | – | – | – | – | – | – | LC50 (Aphis gossypii [6]): 0.05 µg/mL (≈ 0.196 µM); LC50 (Myzus persicae): 1.7 µg/mL (≈ 6.65 µM)
20 | Cn1nc(-c2c(F)cccc2F)nc1-c1ccc(-c2ccc(F)c(F)c2)s1 | – | – | – | – | inactive | inactive | inactive | inactive | inactive | inactive | – | –
21 | CC1(C)C(C=C(Cl)Cl)C1C(=O)OC(C#N)c1cccc(Oc2ccccc2)c1 (stereo not drawn) [ALPHA-CYPERMETHRIN] | – | – | – | – | – | – | – | – | – | – | – | LC50 (Heliothis virescens [4]): 1.3 µg/mL (≈ 3.12 µM); LC50 (Spodoptera exigua [5]): 1.6 µg/mL (≈ 3.84 µM); LC50 (Trichoplusia ni [10]): 0.6 µg/mL (≈ 1.44 µM)
22 | Cc1ccc(-c2sc(-c3nc(-c4c(F)cccc4Cl)nn3C)cc2Br)cc1 | – | – | <50% | – | – | inactive | – | inactive | inactive | inactive | <50% | –
23 | Cc1c(-c2ccc(OC(F)(F)C(F)Cl)cc2)csc1-c1nc(-c2c(F)cccc2Cl)nn1C (stereo unspecified) | 90% | 90% | 80% | 70% | – | – | – | – | – | – | 90% | mortality at 50 ppm (Aphis gossypii [2]): 80%; LC50 (Heliothis virescens [4]): 4.38 µg/mL (≈ 8.48 µM); LC50 (Spodoptera exigua [5]): 1.56 µg/mL (≈ 3.02 µM); LC50 (Aphis gossypii [6]): < 5 µg/mL; LC50 (Myzus persicae): < 5 µg/mL; LC50 (Trichoplusia ni [10]): < 1.56 µg/mL
24 | Cc1c(-c2ccc(OC(F)(F)F)cc2)csc1-c1nc(-c2c(F)cccc2Cl)nn1C | 90% | 90% | 90% | 90% | – | – | – | – | – | – | 90% | mortality at 50 ppm (Aphis gossypii [2]): 90%; LC50 (Heliothis virescens [4]): > 400 µg/mL; LC50 (Spodoptera exigua [5]): 21.9 µg/mL (≈ 46.8 µM); LC90 (Aphis gossypii [6]): 22.2 ppm; LC50 (Aphis gossypii [6]): 0.07 µg/mL (≈ 0.15 µM); LC50 (Myzus persicae): 23.3 µg/mL (≈ 49.8 µM); LC50 (Trichoplusia ni [10]): 15.8 µg/mL (≈ 33.8 µM)
